Screens: PubChem BioAssay, Broad Institute
The entries come from a sample that favours hits as a whole.
INS-1E ATP HTS = INS-1E beta cell protection from cytokine death | INS-1E cytokine-induced death, ATP luminescence, 48 h; normalised: neutral wells 0, positive control 100 | protection from cytokine-induced ATP loss, % at 10 µM | 20,000 tested, 0.1% active | AID 488910;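 active means mean replicate protection from cytokine-induced ATP loss at least 50% and at least 75% of replicates each reaching 50%; inconclusive means meets only one of the two criteria, mean or replicate share; inactive means fails both the mean and replicate share criteria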
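Material: INS-1E rat cells; Quantity: 8000 cells/well; Buffer or medium: phenol-red-free RPMI with 5% fetal bovine serum; Probe or stimulus: cytokine cocktail of IFN-γ, TNF-α and IL-1β; Compound dosing: single test concentration per compound, delivered by pin transfer; Incubation: 48 h co-treatment, 10 min post-lysis read; Signal: CellTiter-Glo luminescence.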
T cruzi intra = intracellular Trypanosoma cruzi inhibition; intracellular Trypanosoma cruzi in host cells, plate reader; AID 651903; 22,000 tested, 4.9% active; activity score (inhibition), % at 5.01 µM; in the data active means activity score above about 55%; inconclusive means no clear call, values can overlap the other calls;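 further: parasites and compound incubated about four days before reading; 0% = median of neutral control wells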
A1 apoptosis 2 = blocks A1, raising caspase activity; caspase activation, % (no concentration beside the values); 24,000 tested, under 10 active; MEF A1-2A-BIM cells, caspase-Glo luminescence, 3 h; percent of clofoctol response, DMSO zero; AID 2465; in the data active means caspase activation above about 5.9%; inconclusive means no clear call, values can overlap the other calls; inactive means below about 2.2%
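Test system – A1-2A-BIM-expressing MEF cells · Input – 2500 cells/well · Medium – RPMI-1640 growth medium with 10% FBS · Compound dosing – 50 nL pinned compound · Timing – 3 h compound exposure at 37 °C · Technique – Caspase-Glo luminescence (DEVD substrate) · Evaluation – Caspase-3/7 activity from luminescence increase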
* marks the source's active call; other numbers are inactive results; ? = inconclusive; . = no result shown.

SMILES	INS-1E ATP HTS	T cruzi intra	A1 apoptosis 2
Cc1ccc(S(=O)(=O)N(C)C[C@H]2Oc3ccc(NS(=O)(=O)c4cccs4)cc3CC(=O)N([C@H](C)CO)C[C@H]2C)cc1	-16	72*	-1
COc1cccc(S(=O)(=O)N(C)C[C@@H]2Oc3ncc(C#Cc4ccccc4)cc3C(=O)N([C@H](C)CO)C[C@@H]2C)c1	.	62*	-1
Cc1cc(C(=O)Nc2cccc3c2O[C@H](CN(C)Cc2ccc(-c4ccccc4)cc2)[C@H](C)CN([C@@H](C)CO)C3=O)n(C)n1	-23	-26	0
C[C@@H]1CN([C@@H](C)CO)C(=O)c2cccc(NC(=O)c3nc4ccccc4s3)c2O[C@H]1CN(C)Cc1ccc(C(F)(F)F)cc1	-55	64*	2
COc1ccc(/C=N/NC(=O)c2ccc(C(=O)NO)cc2)cc1O	.	.	-1
C=CCNC(=O)[C@@H]1[C@H]2C(=O)O[C@H](c3ccccc3)[C@H](c3ccccc3)N2[C@H](c2ccccc2OCCO)[C@@]12C(=O)Nc1ccc(C#CC3=CCCCC3)cc12	.	.	4
C[C@@H]1CCCCO[C@@H](CN(C)Cc2ccc3c(c2)OCO3)[C@@H](C)CN([C@H](C)CO)C(=O)c2cc(NC(=O)Nc3ccc(C(F)(F)F)cc3)ccc2O1	-16	65*	.
O=C(NO)c1ccc(C(=O)N/N=C/c2cc(Br)ccc2O)cc1	-48	-16	1
COC(=O)c1cn(CC(=O)N2CCN(C)CC2)nn1	.	.	-1
CN(C)CCCNC(=O)[C@@]1(c2ccc([N+](=O)[O-])cc2)CC(=O)N(CC23CC4CC(CC(C4)C2)C3)[C@@H]1c1ccc(CO)cc1	.	.	0
C[C@H](CO)N1C[C@H](C)[C@@H](CN(C)Cc2ccc(Cl)c(Cl)c2)Oc2c(NC(=O)Nc3cccc4ccccc34)cccc2C1=O	-17	68*	-2
C[C@@H]1CCCCO[C@@H](CN(C)Cc2ccc(C(=O)Nc3ccccc3N)cc2)[C@@H](C)CN([C@H](C)CO)C(=O)c2cc(NC(=O)Nc3ccc(F)cc3)ccc2O1	-3	9	.
C[C@@H]1CN([C@@H](C)CO)C(=O)Cc2cc(NC(=O)Nc3cccc4ccccc34)ccc2O[C@@H]1CN(C)C(=O)Nc1ccc(C(F)(F)F)cc1	-30	46	1
C[C@@H]1CN([C@H](C)CO)C(=O)Cc2cc(NS(=O)(=O)c3ccc(Cl)cc3)ccc2O[C@@H]1CN(C)S(=O)(=O)c1cccs1	-5	74*	.
O=C(CCCCCC(=O)Nc1ccccc1O)N/N=C/c1cc(F)ccc1O	16	24	1
COC(=O)c1ccc(/C=N/NC(=O)c2ccccn2)cc1	.	.	-11
COC(=O)CCCCCCC(=O)N/N=C/[C@H](O)[C@@H](O)[C@H](O)CO	-5	-4	0
NCCCCCCNC(=O)[C@@H]1C[C@@H]2C(=O)NCC(=O)N2[C@@H]1c1cccc(OCCO)c1	.	.	-1
COC(=O)CCCCCCC(=O)N/N=C/c1cccc(NC(=O)OC(C)(C)C)c1	2	31	-1
COc1ccc(/C=N\NC(=O)c2ccccc2O)c(O)c1	-126	50	.
COC(=O)CCCCCCC(=O)N/N=C/c1ccccn1	0	8	2
O=C(CCCCCCC(=O)Nc1ccccc1O)N/N=C/c1ccccc1	.	.	0
C[C@H](CO)N1C[C@H](C)[C@@H](CN(C)Cc2ccc(C(=O)Nc3ccccc3N)cc2)Oc2ccc(NC(=O)Nc3ccccc3)cc2CC1=O	.	.	-1
COCCOC(=O)N1C(=O)[C@@]2(c3cc(C#CC4(O)CCCCCC4)ccc31)[C@H](C(N)=O)[C@H]1C(=O)O[C@H](c3ccccc3)[C@H](c3ccccc3)N1[C@@H]2c1ccc(OCCO)cc1	.	.	-1
Cc1ccc(S(=O)(=O)Nc2ccc3c(c2)C(=O)N([C@H](C)CO)C[C@@H](C)[C@@H](CN(C)Cc2ccc(C(F)(F)F)cc2)O3)cc1	-27	60*	.
SMILES	INS-1E ATP HTS	T cruzi intra	A1 apoptosis 2
O=C(CCCCC(=O)N/N=C/c1ccoc1)NO	3	9	1
C[C@H](CO)N1C[C@H](C)[C@H](CN(C)Cc2ccccc2)Oc2ccc(N(C)C)cc2CC1=O	-2	4	0
C[C@H](CO)N1C[C@H](C)[C@H](CN(C)S(=O)(=O)c2cccs2)Oc2ncc(C#CCN(C)C)cc2C1=O	.	1	.
COc1ccc(Br)cc1/C=N/NC(=O)c1ccccn1	10	-20	0
C[C@@H]1CN([C@H](C)CO)C(=O)Cc2cc(N(C)C)ccc2O[C@@H]1CN(C)Cc1ccc(C(=O)Nc2ccccc2N)cc1	-14	63*	0
C[C@H]1CN([C@@H](C)CO)C(=O)c2cccc(NS(=O)(=O)c3ccc(Cl)cc3)c2O[C@H]1CN(C)Cc1ccc(Oc2ccccc2)cc1	-20	43	.
C[C@@H]1CN([C@@H](C)CO)C(=O)CCCn2nncc2CO[C@H]1CN(C)Cc1ccc(-c2ccccc2)cc1	.	22	.
C[C@H](CO)N1C[C@H](C)[C@@H](CN(C)Cc2ccc(Cl)c(Cl)c2)Oc2c(NC(=O)c3ccncc3)cccc2C1=O	-14	78*	1
O=C(CCCCCCC(=O)Nc1ccccc1O)N/N=C/c1ccco1	2	-4	0
O=C(NO)c1ccc(C(=O)N/N=C/c2ccc(O)c(O)c2)cc1	1	-6	.
Cc1ccc(S(=O)(=O)N[C@@H](Cc2ccccc2)C(=O)NCCn2cc(-c3ccccc3N)nn2)cc1	.	.	0
COc1ccc(S(=O)(=O)Nc2ccc3c(c2)CC(=O)N([C@H](C)CO)C[C@@H](C)[C@@H](CN(C)Cc2ccc(Cl)c(Cl)c2)O3)cc1	-12	55*	-1
C=CCOC(=O)[C@H]1[C@@H]2C(=O)O[C@@H](c3ccccc3)[C@@H](c3ccccc3)N2[C@@H](c2ccc(OCCOC(=O)[C@@H]3C[C@@H]4C(=O)N[C@@H](CCCCNC(C)=O)C(=O)N4[C@@H]3c3ccc(O)cc3)cc2)[C@]12C(=O)Nc1ccc(I)cc12	.	.	0
Cc1ccc(/C=N/NC(=O)c2ccc(C(=O)NO)cc2)o1	6	-3	2
COc1ccc(NC(=O)Nc2ccc3c(c2)C(=O)N([C@H](C)CO)C[C@H](C)[C@@H](CN(C)Cc2ccc(C(F)(F)F)cc2)OCCCC[C@@H](C)O3)cc1	-16	63*	1
C[C@@H]1CN([C@@H](C)CO)C(=O)c2cccc(NS(=O)(=O)c3ccccc3)c2O[C@@H]1CN(C)Cc1ccc(-c2ccccc2)cc1	-72	87*	.
C[C@@H]1CN([C@@H](C)CO)C(=O)c2cc(NS(=O)(=O)c3ccccc3)ccc2O[C@H]1CN(C)Cc1ccc(C(F)(F)F)cc1	-18	44	.
C[C@@H]1CN([C@@H](C)CO)C(=O)c2cccc(NC(=O)Nc3ccc(C(F)(F)F)cc3)c2O[C@@H]1CN(C)CC1CC1	-19	-17	-1
O=C(O)CCCCCC(=O)N/N=C/c1ccc(O)cc1Br	-9	-19	0
C[C@@H]1CN([C@@H](C)CO)C(=O)c2cc(NC(=O)Nc3ccc(C(F)(F)F)cc3)ccc2O[C@H]1CN(C)C(=O)Nc1ccc(C(F)(F)F)cc1	-106	74*	-1
C[C@@H]1CN([C@H](C)CO)C(=O)c2cccc(NC(=O)c3nc4ccccc4s3)c2O[C@@H]1CN(C)C(=O)Nc1ccc(C(F)(F)F)cc1	-67	-26	.
